One data set has as its system A2780. In words: Mitotic arrest in A2780 cells. In kind it is functional, cell-based. The note with it: Homo sapiens. The method, boiled down: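 Mitosis-specific nucleolin phosphorylation read-out. Total nucleolin is captured on streptavidin paramagnetic beads carrying biotinylated anti-nucleolin antibody 4E2, and detected by electrochemiluminescence of a Tris-bipyridyl label. Cells were treated for 16 h with a 7-point, half-log dilution series. EC50 is the average of at least two independent determinations.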

Data set [1] deals with T1, Kinesin-like protein KIF11 (Homo sapiens, UniProt P52732).
T1 sequence (P52732 whole entry): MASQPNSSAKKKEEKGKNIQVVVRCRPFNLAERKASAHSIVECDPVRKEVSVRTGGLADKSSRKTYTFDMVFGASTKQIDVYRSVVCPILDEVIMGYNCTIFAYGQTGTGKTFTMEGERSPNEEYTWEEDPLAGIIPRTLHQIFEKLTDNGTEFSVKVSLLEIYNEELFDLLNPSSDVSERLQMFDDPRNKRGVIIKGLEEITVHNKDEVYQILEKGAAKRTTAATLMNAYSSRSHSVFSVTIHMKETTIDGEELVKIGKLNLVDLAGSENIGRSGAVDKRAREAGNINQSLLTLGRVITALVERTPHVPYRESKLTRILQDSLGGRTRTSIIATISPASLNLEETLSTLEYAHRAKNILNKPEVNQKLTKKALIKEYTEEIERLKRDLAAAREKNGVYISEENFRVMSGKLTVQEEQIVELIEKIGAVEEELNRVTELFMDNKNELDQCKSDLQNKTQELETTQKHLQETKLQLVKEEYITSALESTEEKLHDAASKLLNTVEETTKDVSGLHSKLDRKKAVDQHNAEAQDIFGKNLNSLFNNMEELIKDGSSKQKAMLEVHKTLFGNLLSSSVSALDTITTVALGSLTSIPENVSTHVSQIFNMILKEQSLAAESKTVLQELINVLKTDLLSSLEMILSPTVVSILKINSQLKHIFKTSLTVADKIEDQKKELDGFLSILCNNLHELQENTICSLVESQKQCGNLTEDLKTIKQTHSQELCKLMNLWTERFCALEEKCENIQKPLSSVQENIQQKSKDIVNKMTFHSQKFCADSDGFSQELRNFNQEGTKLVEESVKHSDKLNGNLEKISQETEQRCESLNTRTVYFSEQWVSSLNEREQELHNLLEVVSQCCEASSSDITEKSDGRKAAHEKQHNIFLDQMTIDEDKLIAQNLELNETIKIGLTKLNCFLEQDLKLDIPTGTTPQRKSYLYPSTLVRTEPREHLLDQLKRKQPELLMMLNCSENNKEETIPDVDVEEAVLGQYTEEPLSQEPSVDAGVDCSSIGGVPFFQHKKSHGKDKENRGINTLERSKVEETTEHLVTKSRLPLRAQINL
In words: Inhibition of KSP.

Data set [2] is described as follows: Aqueous solubility at pH 5. In kind it is physicochemical. The following applies: aqueous solution.
Data set [3] can be described thus: Half life in monkey at 0.4 mg/kg, iv. Details: dose 0.4 mg/kg, route intravenous. The class given is ADME, organism-based, Macaca mulatta. The note with it: rhesus monkey, in vivo. The method, boiled down: (§1)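 Single intravenous dose; rats at 1.0 mg/kg (n = 4), dogs at 0.4 mg/kg (n = 4), monkeys at 0.4 mg/kg (n = 3). Plasma clearance (mL/min/kg), steady-state volume of distribution (Vdss, L/kg) and half-life (h) taken from the plasma concentration profile.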

The nature of data set [4]: Volume distribution in dog at 0.4 mg/kg, iv. The note with it: in vivo, read-out: Vdss. The class given is ADME, organism-based, Canis lupus familiaris. On the set-up: dose 0.4 mg/kg, route intravenous. The method, boiled down:
as §1

Data set [5] can be described thus: Volume distribution in monkey at 0.4 mg/kg, iv. The class given is ADME, organism-based, Macaca mulatta. On the set-up: dose 0.4 mg/kg, route intravenous. The following applies: rhesus monkey, in vivo, read-out: Vdss. The method, boiled down:
as §1

Data set [6] in a line: Half life in dog at 0.4 mg/kg, iv. The class given is ADME, organism-based, Canis lupus familiaris. On the set-up: dose 0.4 mg/kg, route intravenous. The note with it: in vivo. A digest of the protocol:
as §1

Data set [7] is described as follows: Plasma clearance in dog at 0.4 mg/kg, iv. On the set-up: dose 0.4 mg/kg, route intravenous. In kind it is ADME, organism-based, Canis lupus familiaris. A digest of the protocol: as §1
A short description of data set [8]: Plasma clearance in rat at 1 mg/kg, iv. On the set-up: dose 1 mg/kg, route intravenous. The class given is ADME, organism-based. The method, boiled down:
as §1

Data set [9] can be described thus: Plasma clearance in monkey at 0.4 mg/kg, iv. In kind it is ADME, organism-based, Macaca mulatta. Details: dose 0.4 mg/kg, route intravenous. The note with it: rhesus monkey. A digest of the protocol:
as §1

The nature of data set [10]: Volume distribution in rat at 1 mg/kg, iv. The class given is ADME, organism-based. On the set-up: dose 1 mg/kg, route intravenous. The following applies: in vivo, read-out: Vdss. A digest of the protocol:
as §1

Data set [11] in a line: Half life in rat at 1 mg/kg, iv. The note with it: in vivo. In kind it is ADME, organism-based. Details: dose 1 mg/kg, route intravenous. The method, boiled down: as §1
Data set [12] addresses Voltage-gated inwardly rectifying potassium channel KCNH2 (Homo sapiens, UniProt Q12809). The experiment in a line: Inhibitory activity against human hERG receptor expressed in HEK cells.

Voltage-gated inwardly rectifying potassium channel KCNH2, sequence (Q12809 whole entry): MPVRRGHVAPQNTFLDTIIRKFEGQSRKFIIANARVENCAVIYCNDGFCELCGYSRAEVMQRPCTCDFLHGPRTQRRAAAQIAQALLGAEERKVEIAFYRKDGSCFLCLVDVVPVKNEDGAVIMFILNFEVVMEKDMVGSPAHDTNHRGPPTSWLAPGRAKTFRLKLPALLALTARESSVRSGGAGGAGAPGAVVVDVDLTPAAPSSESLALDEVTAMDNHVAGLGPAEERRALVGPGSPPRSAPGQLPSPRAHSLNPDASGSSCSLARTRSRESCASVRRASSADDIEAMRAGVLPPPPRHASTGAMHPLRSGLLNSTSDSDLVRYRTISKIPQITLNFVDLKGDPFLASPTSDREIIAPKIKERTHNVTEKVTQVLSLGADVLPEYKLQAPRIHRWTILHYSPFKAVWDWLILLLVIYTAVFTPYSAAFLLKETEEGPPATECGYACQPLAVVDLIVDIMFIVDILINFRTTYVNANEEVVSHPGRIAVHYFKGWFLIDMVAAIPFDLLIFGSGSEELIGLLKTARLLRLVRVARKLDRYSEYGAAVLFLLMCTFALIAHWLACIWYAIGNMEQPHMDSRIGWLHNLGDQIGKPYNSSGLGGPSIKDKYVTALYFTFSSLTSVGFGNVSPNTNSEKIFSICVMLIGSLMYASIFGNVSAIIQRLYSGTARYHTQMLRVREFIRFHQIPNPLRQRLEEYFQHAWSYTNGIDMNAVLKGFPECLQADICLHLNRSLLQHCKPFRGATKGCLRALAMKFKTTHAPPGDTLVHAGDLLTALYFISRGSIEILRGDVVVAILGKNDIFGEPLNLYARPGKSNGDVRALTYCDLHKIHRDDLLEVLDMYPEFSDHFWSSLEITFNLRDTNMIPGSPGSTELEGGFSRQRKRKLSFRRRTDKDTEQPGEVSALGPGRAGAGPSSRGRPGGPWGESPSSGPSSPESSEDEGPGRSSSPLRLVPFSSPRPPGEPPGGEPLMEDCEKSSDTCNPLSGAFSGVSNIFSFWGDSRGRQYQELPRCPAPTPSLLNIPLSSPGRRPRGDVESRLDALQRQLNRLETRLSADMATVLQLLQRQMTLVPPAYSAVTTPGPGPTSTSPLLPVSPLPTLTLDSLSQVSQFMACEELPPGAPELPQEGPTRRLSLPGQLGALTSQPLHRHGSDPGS

As to `CC(C)(C)[C@H](NC(=O)OCCO)C(=O)N1CC(c2cc(F)ccc2F)=C[C@H]1c1ccccc1`, the EC50 – broadly, the concentration giving half of the maximal effect – in the data set with A2780 amounted to 0.013 µM. The half-maximal inhibitory concentration (IC50) (as a rule, the point on the concentration scale where inhibition reaches its midpoint) in data set [1] was 0.0074 µM.

Regarding `CC(C)(CN)C(=O)N1CC(c2cc(F)ccc2F)=C[C@H]1c1ccccc1`, the EC50 in the data set with A2780 came out at 0.011 µM. In addition, in [1], the IC50 was determined as 0.0052 µM.

Take `CC(C)[C@@H](N)C(=O)N1CC(c2cc(F)ccc2F)=C[C@H]1c1ccccc1`: in data set [1], half-maximal inhibition (IC50) required 3.1 µM.

As for `CC(C)(C)[C@H](N)C(=O)N1CC(c2cc(F)ccc2F)=C[C@H]1c1ccccc1`, the midpoint of the response with A2780, the EC50, lay at 0.0071 µM. In [1], this compound showed an IC50 of 0.0027 µM.

For `N[C@H](C(=O)N1CC(c2cc(F)ccc2F)=C[C@H]1c1ccccc1)C1CC1`, in data set [2], the solubility (usually the concentration that dissolves in the medium under given conditions) was greater than 10 mg/mL. Besides, the half-life (as a rule, the time needed for the level to fall by half in the phase considered) in data set [3] was 4.5 h; in [6], 2.3 h; in data set [11], 1.4 h. Further, the figures for the Vd in data set [4], in data set [5] and in data set [10] were 3.8 L/kg, 7.4 L/kg and 4.4 L/kg, respectively. Further, the clearance (in general, the volume of plasma or blood freed of the substance per unit of time) worked out at 1.38 L/h/kg in [7], 2.4 L/h/kg in [8] and 1.26 L/h/kg in [9]. The compound also came in with a 50% effective concentration (EC50) with A2780 of 0.0086 µM.

In the case of `CN(C(=O)N1CC(c2cc(F)ccc2F)=C[C@H]1c1ccccc1)C1CCNCC1`, the solubility in data set [2] is greater than 10 mg/mL. Further, in the data set on A2780, it took 0.0068 µM to reach a half-maximal effect (EC50).

`CC(=O)N1CCC(N(C)C(=O)N2CC(c3cc(F)ccc3F)=C[C@H]2c2ccccc2)CC1` displayed an EC50 with A2780 of 0.069 µM. In data set [1], this compound returned an IC50 of 0.05 µM.

With `CC(C)[C@H](N)C(=O)N1CC(c2cc(F)ccc2F)=C[C@H]1c1ccccc1`, the EC50 in the data set on A2780 was determined as 0.012 µM. Half-maximal inhibition in [1] (IC50) required 0.0036 µM.

In turn, `O=C([C@@H](O)C1CC1)N1CC(c2cc(F)ccc2F)=C[C@H]1c1ccccc1` returned a concentration for a half-maximal effect (EC50) with A2780 of 0.02 µM. In addition, the concentration for half-maximal inhibition (IC50) worked out at 11 µM in data set [12] and 0.011 µM in [1].

`CN(CCCN)C(=O)N1CC(c2cc(F)ccc2F)=C[C@H]1c1ccccc1`: the EC50 in the data set on A2780 is 0.044 µM. In addition, the half-maximal inhibitory concentration (IC50) in data set [1] was found to be 0.016 µM.

Regarding `CN(C)C(=O)N1CC(c2cc(F)ccc2F)=C[C@@H]1c1ccccc1`, the IC50 in data set [1] was greater than 50 µM.

As to `CC(=O)N1CC(c2cc(F)ccc2F)=CC1c1ccccc1` (racemic), the IC50 in data set [1] stood at 4 µM.

The compound `CC(C)(C)C(=O)N1N=C(c2cc(F)ccc2F)CC1c1ccccc1` (racemic) yielded an IC50 in data set [1] of 0.113 µM.

Consider `CC(C)(C)C(=O)N1CC(c2cc(F)ccc2F)=CC1c1ccccc1` (racemic), for which, in data set [1], inhibition was half-maximal at 0.085 µM (IC50).
